Screening results deposited in PubChem by Johns Hopkins Ion Channel Center.
KCNQ1 inh: human KCNQ1 channel inhibition | P51787 | CHO-K1 KCNQ1, FluxOR thallium flux fluorescence; hits give high values | B-score at 10 µM | hit rate 1.3% among 310,000 | AID 2642;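 active = compounds whose thallium flux B-score, printed positive for inhibition, exceeds three library SD while starting fluorescence stays within three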;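 note: channel opened by potassium depolarization with thallium stimulus after 20 min compound exposure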
hERG rescue: hERG (human) protection from proarrhythmic block; CHO-hERG, FluxOR thallium flux, dofetilide IC70 present; activation (rescue from dofetilide block), less the hit threshold, % at 10 µM; hit rate 0.51% among 310,000; AID 1511;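 active = activation above the mean of controls blocked by dofetilide plus 5 SD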;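 note: thallium influx through hERG after potassium depolarization seen as dye fluorescence rise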
KCNK9 inh: human KCNK9 channel inhibition | Q9NPC2 | HEK293 KCNK9, FluxOR thallium flux fluorescence; hits give low values | B-score at 10 µM | hit rate 1.2% among 310,000;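 active = ratio B-score over 3 SD below the library mean, with starting fluorescence within 5 SD of its mean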;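 note: negative B-score means less thallium flux so channel inhibition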
KCNK3 inh: human KCNK3 channel inhibition, primary screen. B-score at 10 µM. O14649. hit rate 0.84% among 340,000. CHO-KCNK3 thallium flux, FluxOR fluorescence; hits give low values;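 active = B-score under library mean minus 4 SD, starting fluorescence ratio at most library mean plus 5 SD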;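 note: more negative B-score means stronger inhibition of thallium flux through KCNK3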
Target sequence (O14649 whole entry, looked up): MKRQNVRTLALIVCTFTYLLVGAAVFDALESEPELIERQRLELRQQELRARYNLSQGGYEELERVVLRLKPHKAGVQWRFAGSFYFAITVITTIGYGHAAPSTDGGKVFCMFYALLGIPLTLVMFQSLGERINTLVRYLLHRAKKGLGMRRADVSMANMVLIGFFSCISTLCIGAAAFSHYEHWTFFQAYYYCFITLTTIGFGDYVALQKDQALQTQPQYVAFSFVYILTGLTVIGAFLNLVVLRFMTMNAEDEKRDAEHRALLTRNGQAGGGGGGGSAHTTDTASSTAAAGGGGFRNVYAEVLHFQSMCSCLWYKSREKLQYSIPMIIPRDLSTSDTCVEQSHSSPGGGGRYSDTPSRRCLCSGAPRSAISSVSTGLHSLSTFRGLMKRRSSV
KCNQ1 pot: human KCNQ1 channel potentiation or activation. CHO-K1 KCNQ1, thallium flux FluxOR fluorescence; hits give high values. B-score at 10 µM. hit rate 0.35% among 310,000;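 active = fluorescence ratio B-score, a plate-corrected score, at least three library SD, with initial intensity B-score within 5 SD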
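System: CHO-K1 cells stably expressing KCNQ1 / Medium: assay buffer for compound exposure, DMSO matched across wells / Reagent: thallium- and potassium-containing depolarizing buffer / Compound: one concentration, matched DMSO / Incubation: 20 min compound pretreatment at room temperature / Measured by: kinetic FluxOR fluorescence, 10 s baseline plus 110 s post-stimulus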
Starred values were filed as active, the others as inactive; i = inactive; / = not tested or not shown. Hits are enriched below; roughly 3.1% of the tested compounds scored in any of these assays.

SMILES | KCNQ1 inh | hERG rescue | KCNK9 inh | KCNK3 inh | KCNQ1 pot
CC(C1CC1)N(Cc1ccccc1)C(=S)Nc1ccccc1Cl (stereo not drawn) | i | -10 | i | i | i
O=C(NCC(=O)N1CCN(C(c2ccccc2)c2ccccc2)CC1)c1ccc(Br)o1 | i | -3 | i | i | i
O=C(NCCNCCO)C1(C(F)(F)F)C/C(=C\Cc2ccccc2)CCCO1 (stereo not drawn) | i | -8 | i | i | i
CCCCN1C(=O)C2ON(c3ccccc3C)C(c3ccco3)C2C1=O (stereo not drawn) | i | -16 | i | -9* | i
CC(=O)C1=C(C)NC(SCC(=O)c2ccc(Cl)cc2)=C(C#N)C1c1ccco1 (stereo not drawn) | i | -5 | -15* | i | i
CCC1CCCCN1C(=O)CCn1c(=O)oc2ccccc21 (stereo not drawn) | i | -6 | i | i | i
CO/N=C/c1ccc(N2CCN(C(=O)c3ccc(Cl)cc3Cl)CC2)c([N+](=O)[O-])c1 | 7* | -20 | i | i | i
COCCNC(=O)CN(C(=O)c1ccc(N2CCCC2)nc1)c1ccccc1 | i | 5.1* | i | i | i
CC1(C)CC(=O)c2cc(OCC(=O)N3CCN(c4ccccc4F)CC3)ccc2O1 | i | -9 | i | i | i
CC(C)=CCc1c(O)c(CC=C(C)C)c2c(c1O)C(=O)CC(c1ccc(O)cc1)O2 (stereo not drawn) | 8* | -4 | i | i | i
Cc1ccc(C(=O)NC(=S)N(C)C2CCCCC2)cc1 | i | 15* | i | i | 17*
Cc1cccc(NC(=O)C2c3ccccc3C(=O)N3CCc4ccccc4C23)n1 (stereo not drawn) | i | -6 | -7.4* | i | i
CCCCC(=O)Nc1cc(C)c(NC(=O)c2ccco2)cn1 | i | 5.5* | i | i | i
CN=C(Nc1cc(Cl)ccc1Cl)SC1CC(=O)N(c2ccc(C(=O)OC)cc2)C1=O (stereo not drawn) | i | -12 | -8* | i | i
COc1ccc(-c2nsc3c(N4CCCCC4)ncnc23)cc1 | i | 8.0* | i | i | i
O=C(NC(=S)Nc1cc(C(F)(F)F)ccc1N1CCOCC1)c1ccco1 | i | 5.7* | i | i | i
COc1ccccc1N1CCN(C(C)C(=O)N2CC(C)OC(C)C2)CC1 (stereo not drawn) | i | -14 | i | i | i
Cn1c(O)c(N=NC(=S)Nc2ccccc2F)c2cc(S(=O)(=O)N3CCOCC3)ccc21 | i | 11* | i | i | i
COc1ccc(NC(=O)CO/N=C/C(=O)Nc2ccccc2C)c([N+](=O)[O-])c1 | / | / | / | i | /
CC(=O)Nc1ccc(OCC(O)Cn2nc(C)nc2C)cc1 (stereo not drawn) | i | 5.5* | i | i | i
Cn1c(COc2ccc(Cl)cc2Cl)nnc1SCC(=O)NCC1CCCO1 (stereo not drawn) | i | -6 | i | i | i
CC1CC(=O)N(CCc2ccccc2)C(=O)C1 | / | / | / | i | /
CC(CC(=O)Nc1ncc([N+](=O)[O-])s1)c1ccccc1 (stereo not drawn) | 11* | -6 | i | i | i
O=C(COc1ccccc1)N=C1SC2CS(=O)(=O)CC2N1Cc1ccccc1 (stereo not drawn) | i | -6 | i | i | i
CN1/C(=C\C=Nc2ccc3ccccc3c2)C(C)(C)c2ccccc21 | / | / | / | i | /
SMILES | KCNQ1 inh | hERG rescue | KCNK9 inh | KCNK3 inh | KCNQ1 pot
Cc1nn(CC(=O)Nc2ccc3c(c2)CCC3)c(C)c1[N+](=O)[O-] | / | / | / | i | /
O=C(CCl)N(O)c1ccc(C=Cc2ccccc2)cc1 | / | / | / | i | /
Oc1c(Br)cc(Br)cc1CNc1cnc2ccccc2c1 | 6* | -10 | i | i | i
S=C(Nc1ccc(N2CCOCC2)cc1)Nc1ccc2nc(-c3ccco3)c(-c3ccco3)nc2c1 | 6* | -25 | -7.1* | i | i
COc1ccc(-c2cn(Cc3ccc(C(=O)NCc4ccc(C)cc4)cc3)c(C(C)N)n2)cc1 (stereo not drawn) | i | -16 | i | i | i
CC1=Nc2ccccc2/C1=C/c1nc(-c2ccc(C)s2)oc1O | i | -36 | i | i | i
COc1cc2c(cc1NC(=O)CSc1ccccn1)oc1ccccc12 | i | -9 | -7.3* | i | i
CN1C(=O)C(C)(C)c2cc(S(=O)(=O)N3CCN(c4cccc(Cl)c4)CC3)ccc21 | i | -8 | i | i | i
CN(C)c1ccc2c3c(cccc13)C(=O)N(c1ccccc1)C2=O | i | -12 | i | / | i
CN(c1ccc(F)cc1)S(=O)(=O)c1ccc(Cl)c(C(=O)Nc2ccc3c(c2)CCC3)c1 | i | -11 | -6.9* | i | i
Cc1ccc(S(=O)(=O)NCc2ccc(C(=O)NCCN(Cc3ccccc3)C(C)C)cc2)cc1 | 6* | -13 | i | i | i
S=C(Nc1ccccc1)N1CCn2cccc2C1c1cccnc1 (stereo not drawn) | i | -11 | i | i | i
O=C(NCCN1C(=O)S/C(=C\c2ccccc2F)C1=O)C1=COCCO1 | i | -11 | i | i | i
N/C(=N\OC(=O)c1ccccc1Br)c1cccc([N+](=O)[O-])c1 | i | -7 | -7.1* | i | i
CC1CCN(C(C(=O)Nc2ccc(C(C)C)cc2)c2ccc3c(c2)OCO3)CC1 (stereo not drawn) | i | -12 | -8.1* | i | i
CCn1c(Cn2nnc(-c3ccccc3)n2)nnc1SCC(=O)Nc1ccc(C(C)=O)cc1 | i | 4.6* | i | i | i
COc1ccc(CNCCc2ccc(Cl)cc2)cc1OCc1ccccc1 | 10* | -41 | i | -9.5* | i
Cc1cccc(C(=O)N2CCCCCC2)c1 | i | -9 | i | i | i
CCC(=O)N(CCC(c1ccccc1)c1ccco1)Cc1cccs1 (stereo not drawn) | i | -11 | -14* | i | i
O=C1S/C(=C\c2ccc(N3CCOCC3)o2)C(=O)N1Cc1ccc(F)cc1 | / | / | / | i | /
Cn1nc(-c2ccccc2)c(CSc2ccccc2Cl)c1Cl | i | -4 | -7.6* | i | i
Cc1c(O)ccc2c(CN(C)Cc3ccccc3)cc(=O)oc12 | i | -20 | i | i | i
N#CCCN1CCN(C(=S)c2ccc(-c3cc(Cl)ccc3Cl)o2)CC1 | i | -4 | -7.8* | i | i
S=C(NCCc1ccccc1)N/N=C/c1c(Cl)cccc1Cl | i | 11* | i | i | i
COc1cccc(Cn2c(=O)ccc3ccccc32)c1 | i | -9 | i | i | i
CCc1ccc(Nc2n[n+](-c3ccccc3)c(-c3c(Cl)cccc3Cl)s2)cc1 | i | -25 | i | i | i
CCOC(=O)C1=C(COC(=O)c2ccc(Cl)nc2)NC(=O)NC1C (stereo not drawn) | / | / | / | i | /
